Assay results published in ChEMBL document CHEMBL4049407, “Positional Scanning Identifies the Molecular Determinants of a High Affinity Multi-Leucine Inhibitor for Furin and PACE4” (J Med Chem, 2017).
Calls of active or inactive are those of the source. No rule for the calls is given here. Peptide text beside a SMILES is read from it. * marks the point of attachment. NH(4-amidinobenzyl) = N=C(N)c1ccc(CN*)cc1

Tests used:
[1] = target: Furin (Homo sapiens, UniProt P09958); experiment: Inhibition of recombinant human furin expressed in drosophila S2 cells using pyrGlu-Arg-Thr-Lys-Arg-7-amido-4-methylcoumarin as substrate after 60 mins by spectrofluorometry method; type: cell-based
Chain of Furin (P09958 whole entry): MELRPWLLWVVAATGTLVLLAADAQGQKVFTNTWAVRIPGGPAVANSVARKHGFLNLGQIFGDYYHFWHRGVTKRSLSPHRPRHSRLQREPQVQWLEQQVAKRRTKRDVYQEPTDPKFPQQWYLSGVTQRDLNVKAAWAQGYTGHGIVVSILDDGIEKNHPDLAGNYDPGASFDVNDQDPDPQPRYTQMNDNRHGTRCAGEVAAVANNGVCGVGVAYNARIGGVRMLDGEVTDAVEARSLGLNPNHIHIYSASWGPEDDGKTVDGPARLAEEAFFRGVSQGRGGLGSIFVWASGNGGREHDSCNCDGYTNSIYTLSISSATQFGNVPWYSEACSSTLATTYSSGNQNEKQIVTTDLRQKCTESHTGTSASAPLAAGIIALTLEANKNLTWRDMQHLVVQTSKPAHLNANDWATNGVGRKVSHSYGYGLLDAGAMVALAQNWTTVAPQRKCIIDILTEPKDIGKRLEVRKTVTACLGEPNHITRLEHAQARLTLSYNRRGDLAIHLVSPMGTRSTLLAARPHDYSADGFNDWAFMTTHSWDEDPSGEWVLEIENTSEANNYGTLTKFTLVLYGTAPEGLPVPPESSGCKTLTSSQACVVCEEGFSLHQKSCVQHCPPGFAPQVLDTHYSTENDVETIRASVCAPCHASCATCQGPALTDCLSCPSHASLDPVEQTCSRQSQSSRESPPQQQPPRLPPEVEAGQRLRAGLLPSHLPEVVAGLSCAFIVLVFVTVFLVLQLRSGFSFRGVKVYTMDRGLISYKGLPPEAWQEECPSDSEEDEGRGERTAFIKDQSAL
Outline: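 Human recombinant purified furin at 2 units/100 µL (0.54 nM), in 100 mM HEPES pH 7.5, 1 mM CaCl2, 1 mM β-mercaptoethanol, 1.8 mg/mL BSA. His-containing peptides run instead in 20 mM BisTris pH 6.5 with the same additives. Substrate 100 µM, KM 5.04 µM. Inhibitor 1 nM to 10 µM; 60 min at 37°C. Fluorescence ex 370 / em 460 nm. Ki by Morrison equation; triplicate experiments, mean ± SD.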

[2] = target: T1, Proprotein convertase subtilisin/kexin type 6 (Homo sapiens, UniProt P29122); experiment: Inhibition of recombinant human PACE4 expressed in drosophila S2 cells using pyrGlu-Arg-Thr-Lys-Arg-7-amido-4-methylcoumarin as substrate after 60 mins by spectrofluorometry method; type: cell-based
T1 sequence (P29122 whole entry): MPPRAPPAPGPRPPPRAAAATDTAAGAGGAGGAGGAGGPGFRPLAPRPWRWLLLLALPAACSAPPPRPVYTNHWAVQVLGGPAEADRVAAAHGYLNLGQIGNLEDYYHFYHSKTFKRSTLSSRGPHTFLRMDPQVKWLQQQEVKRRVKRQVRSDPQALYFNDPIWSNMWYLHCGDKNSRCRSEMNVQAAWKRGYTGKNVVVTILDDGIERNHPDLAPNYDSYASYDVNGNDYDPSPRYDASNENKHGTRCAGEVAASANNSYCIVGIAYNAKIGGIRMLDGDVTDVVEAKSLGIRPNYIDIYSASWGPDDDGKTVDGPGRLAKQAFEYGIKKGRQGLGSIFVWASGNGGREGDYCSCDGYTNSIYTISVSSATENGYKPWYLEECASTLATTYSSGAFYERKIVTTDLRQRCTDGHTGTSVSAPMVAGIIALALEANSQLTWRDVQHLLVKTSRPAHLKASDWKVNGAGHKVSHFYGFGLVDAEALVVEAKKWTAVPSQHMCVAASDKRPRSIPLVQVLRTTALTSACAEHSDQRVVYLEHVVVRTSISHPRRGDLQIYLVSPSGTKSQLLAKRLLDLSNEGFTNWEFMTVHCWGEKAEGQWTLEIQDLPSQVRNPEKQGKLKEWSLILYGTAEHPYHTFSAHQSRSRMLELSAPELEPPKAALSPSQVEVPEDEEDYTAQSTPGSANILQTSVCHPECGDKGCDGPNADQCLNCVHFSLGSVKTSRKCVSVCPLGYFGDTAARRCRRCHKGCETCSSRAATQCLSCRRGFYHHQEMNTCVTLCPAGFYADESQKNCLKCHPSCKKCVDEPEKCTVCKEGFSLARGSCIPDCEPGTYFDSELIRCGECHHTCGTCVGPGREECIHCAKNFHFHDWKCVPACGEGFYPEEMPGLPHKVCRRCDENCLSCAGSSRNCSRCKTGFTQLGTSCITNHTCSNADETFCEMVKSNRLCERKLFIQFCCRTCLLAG
Outline: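 Human recombinant purified PACE4 at 2 units/100 µL (20.18 nM), in 20 mM BisTris pH 6.5, 1 mM CaCl2, 1.8 mg/mL BSA. Substrate 100 µM, KM 4.035 µM. Inhibitor 1 nM to 10 µM; 60 min at 37°C. Fluorescence ex 370 / em 460 nm. Ki by Morrison tight-binding equation; three independent experiments, mean ± SD.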

[3] = test system: DU-145; experiment: Antiproliferative activity against human DU145 cells assessed as reduction in metabolic activity at 25 to 100 uM after 72 hrs by MTT assay; type: functional, cell-based
Outline: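 First-pass MTT screen of each library peptide on DU145 cells (RPMI 1640, 5% FBS, 1500 cells/well, poly-L-lysine plates). Peptides added 24 h after seeding at 25, 50 and 100 µM in fresh serum medium for 72 h. MTT 1 mg/mL for 4 h; 2-propanol HCl solubilisation. Activity normalised to water vehicle. Mean ± SEM of at least two independent experiments.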

[4] = species on record: Homo sapiens; experiment: Selectivity index, ratio of Ki for recombinant human furin expressed in drosophila S2 cells to Ki for recombinant human PACE4 expressed in drosophila S2 cells; type: cell-based
Outline: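 Ratio Ki(furin)/Ki(PACE4). […] PACE4 buffer was BisTris pH 6.5; furin buffer was HEPES pH 7.5, or BisTris pH 6.5 for His peptides. Ki fitted by Morrison equation from three independent experiments.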

Row | SMILES | Ki [1] [nM] | Ki [2] [nM] | Activity [3] | Ratio Ki [4]
1 | CC(=O)N[C@@H](CC(C)C)C(=O)N[C@@H](CC(C)C)C(=O)N[C@@H](CC(C)C)C(=O)N[C@@H](CCC(=O)O)C(=O)N[C@@H](CCCNC(=N)N)C(=O)N[C@H](C(=O)N[C@@H](CCCCN)C(=O)NCc1ccc(C(=N)N)cc1)C(C)C (Ac-LLLERVK-{NH(4-amidinobenzyl)}) | 38 | 46 | inactive | 0.8
2 | CC(=O)N[C@@H](CC(C)C)C(=O)N[C@@H](CC(C)C)C(=O)N[C@@H](CC(C)C)C(=O)NCC(=O)N[C@@H](CCCNC(=N)N)C(=O)N[C@H](C(=O)N[C@@H](CCCCN)C(=O)NCc1ccc(C(=N)N)cc1)C(C)C (Ac-LLLGRVK-{NH(4-amidinobenzyl)}) | 12 | 18 | inactive | 0.7
3 | CC(=O)N[C@@H](CC(C)C)C(=O)N[C@@H](CC(C)C)C(=O)N[C@@H](CC(C)C)C(=O)N[C@@H](Cc1cnc[nH]1)C(=O)N[C@@H](CCCNC(=N)N)C(=O)N[C@H](C(=O)N[C@@H](CCCCN)C(=O)NCc1ccc(C(=N)N)cc1)C(C)C (Ac-LLLHRVK-{NH(4-amidinobenzyl)}) | 0.9 | 0.4 | inactive | 2.3
4 | CC(=O)N[C@@H](CC(C)C)C(=O)N[C@@H](CC(C)C)C(=O)N[C@@H](CC(C)C)C(=O)N[C@@H](CCCCN)C(=O)N[C@@H](CCCNC(=N)N)C(=O)N[C@H](C(=O)N[C@@H](CCCCN)C(=O)NCc1ccc(C(=N)N)cc1)C(C)C (Ac-LLLKRVK-{NH(4-amidinobenzyl)}) | 0.9 | 2 | inactive | 0.5
5 | CSCC[C@H](NC(=O)[C@H](CC(C)C)NC(=O)[C@H](CC(C)C)NC(=O)[C@H](CC(C)C)NC(C)=O)C(=O)N[C@@H](CCCNC(=N)N)C(=O)N[C@H](C(=O)N[C@@H](CCCCN)C(=O)NCc1ccc(C(=N)N)cc1)C(C)C (Ac-LLLMRVK-{NH(4-amidinobenzyl)}) | 3.4 | 3.7 | inactive | 0.9
6 | CC(=O)N[C@@H](CC(C)C)C(=O)N[C@@H](CC(C)C)C(=O)N[C@@H](CC(C)C)C(=O)N[C@@H](CC(N)=O)C(=O)N[C@@H](CCCNC(=N)N)C(=O)N[C@H](C(=O)N[C@@H](CCCCN)C(=O)NCc1ccc(C(=N)N)cc1)C(C)C (Ac-LLLNRVK-{NH(4-amidinobenzyl)}) | 3 | 1.7 | inactive | 1.8
7 | CC(=O)N[C@@H](CC(C)C)C(=O)N[C@@H](CC(C)C)C(=O)N[C@@H](CC(C)C)C(=O)N1CCC[C@H]1C(=O)N[C@@H](CCCNC(=N)N)C(=O)N[C@H](C(=O)N[C@@H](CCCCN)C(=O)NCc1ccc(C(=N)N)cc1)C(C)C (Ac-LLLPRVK-{NH(4-amidinobenzyl)}) | 4 | 6 | inactive | 0.7
8 | CC(=O)N[C@@H](CC(C)C)C(=O)N[C@@H](CC(C)C)C(=O)N[C@@H](CC(C)C)C(=O)N[C@@H](CCCNC(=N)N)C(=O)N[C@@H](CCCNC(=N)N)C(=O)N[C@H](C(=O)N[C@@H](CCCCN)C(=O)NCc1ccc(C(=N)N)cc1)C(C)C (Ac-LLLRRVK-{NH(4-amidinobenzyl)}) | 0.7 | 0.2 | inactive | 3.5
9 | CC(=O)N[C@@H](CC(C)C)C(=O)N[C@@H](CC(C)C)C(=O)N[C@@H](CC(C)C)C(=O)N[C@@H](CO)C(=O)N[C@@H](CCCNC(=N)N)C(=O)N[C@H](C(=O)N[C@@H](CCCCN)C(=O)NCc1ccc(C(=N)N)cc1)C(C)C (Ac-LLLSRVK-{NH(4-amidinobenzyl)}) | 4 | 2 | inactive | 2
10 | CC(=O)N[C@@H](CC(C)C)C(=O)N[C@@H](CC(C)C)C(=O)N[C@@H](CC(C)C)C(=O)N[C@H](C(=O)N[C@@H](CCCNC(=N)N)C(=O)N[C@H](C(=O)N[C@@H](CCCCN)C(=O)NCc1ccc(C(=N)N)cc1)C(C)C)[C@@H](C)O (Ac-LLLTRVK-{NH(4-amidinobenzyl)}) | 4.5 | 2.8 | inactive | 1.6
11 | CC(=O)N[C@@H](CC(C)C)C(=O)N[C@@H](CC(C)C)C(=O)N[C@@H](CC(C)C)C(=O)N[C@@H](Cc1c[nH]c2ccccc12)C(=O)N[C@@H](CCCNC(=N)N)C(=O)N[C@H](C(=O)N[C@@H](CCCCN)C(=O)NCc1ccc(C(=N)N)cc1)C(C)C (Ac-LLLWRVK-{NH(4-amidinobenzyl)}) | 8 | 2.8 | inactive | 2.9
12 | CC(=O)N[C@@H](CC(C)C)C(=O)N[C@@H](CC(C)C)C(=O)N[C@@H](CC(C)C)C(=O)N[C@@H](Cc1ccc(O)cc1)C(=O)N[C@@H](CCCNC(=N)N)C(=O)N[C@H](C(=O)N[C@@H](CCCCN)C(=O)NCc1ccc(C(=N)N)cc1)C(C)C (Ac-LLLYRVK-{NH(4-amidinobenzyl)}) | 3.1 | 2 | inactive | 1.6
13 | CSCC[C@H](NC(=O)[C@H](CC(C)C)NC(=O)[C@H](CC(C)C)NC(C)=O)C(=O)N[C@@H](CC(C)C)C(=O)N[C@@H](CCCNC(=N)N)C(=O)N[C@H](C(=O)N[C@@H](CCCCN)C(=O)NCc1ccc(C(=N)N)cc1)C(C)C (Ac-LLMLRVK-{NH(4-amidinobenzyl)}) | 18 | 28 | inactive | 0.6
14 | CC(=O)N[C@@H](CC(C)C)C(=O)N[C@@H](CC(C)C)C(=O)N[C@@H](CC(N)=O)C(=O)N[C@@H](CC(C)C)C(=O)N[C@@H](CCCNC(=N)N)C(=O)N[C@H](C(=O)N[C@@H](CCCCN)C(=O)NCc1ccc(C(=N)N)cc1)C(C)C (Ac-LLNLRVK-{NH(4-amidinobenzyl)}) | 13 | 18 | inactive | 0.7
15 | CC(=O)N[C@@H](CC(C)C)C(=O)N[C@@H](CC(C)C)C(=O)N1CCC[C@H]1C(=O)N[C@@H](CC(C)C)C(=O)N[C@@H](CCCNC(=N)N)C(=O)N[C@H](C(=O)N[C@@H](CCCCN)C(=O)NCc1ccc(C(=N)N)cc1)C(C)C (Ac-LLPLRVK-{NH(4-amidinobenzyl)}) | 1.4 | 4 | inactive | 0.4
16 | CC(=O)N[C@@H](CC(C)C)C(=O)N[C@@H](CC(C)C)C(=O)N[C@@H](CCC(N)=O)C(=O)N[C@@H](CC(C)C)C(=O)N[C@@H](CCCNC(=N)N)C(=O)N[C@H](C(=O)N[C@@H](CCCCN)C(=O)NCc1ccc(C(=N)N)cc1)C(C)C (Ac-LLQLRVK-{NH(4-amidinobenzyl)}) | 5 | 4.1 | inactive | 1.2
17 | CC(=O)N[C@@H](CC(C)C)C(=O)N[C@@H](CC(C)C)C(=O)N[C@@H](CCCNC(=N)N)C(=O)N[C@@H](CC(C)C)C(=O)N[C@@H](CCCNC(=N)N)C(=O)N[C@H](C(=O)N[C@@H](CCCCN)C(=O)NCc1ccc(C(=N)N)cc1)C(C)C (Ac-LLRLRVK-{NH(4-amidinobenzyl)}) | 0.5 | 0.9 | inactive | 0.6
